Reference: ChEMBL document CHEMBL6078712, “Triterpenoid phthalimides as selective anti-cancer agents targeting mitochondrial apoptosis” (Eur J Med Chem, 2025)
Calls of active or inactive are those of the source. The calls are words filed in the database; no cut-off is given here.

How the values were obtained:
Mitochondrial membrane [1] = assay: Induction of mitochondrial membrane potential depolarization in human CCRF-CEM cells assessed as fold increase in fluorescence intensity at 5 times IC50 incubated for 24 hrs by JC-1 staining based flow cytometry; format: cell membranes
CCRF-CEM [2] = assay: Induction of cell cycle arrest in human CCRF-CEM cells assessed as downregulation of Cyclin D expression at 5 times IC50 incubated for 24 hrs by Western blotting analysis; format: functional, cell-based
Summary of the method: (§1)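 30 µg protein per lane on SDS-PAGE, transferred to nitrocellulose, blocked in 5 % BSA/TBS-Tween. Primary antibodies overnight at 4 °C (Akt, P-Akt Ser473, STAT-3, caspase-3, PARP, cyclin D, cyclin A, Bcl-xL, Bak, Bid, Bim), then HRP secondary and ECL detection. GAPDH as loading control.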

CCRF-CEM [3] = assay: Induction of cell cycle arrest in human CCRF-CEM cells assessed as downregulation of Cyclin A expression at 5 times IC50 incubated for 24 hrs by Western blotting analysis; format: functional, cell-based; summary of the method: as §1
CCRF-CEM [4] = assay: Inhibition of RNA synthesis in human CCRF-CEM cells at 5 times IC50 incubated for 24 hrs by BrU incorporation based flow cytometry; format: functional
Summary of the method: (§2)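 Fixed in 1 % paraformaldehyde/0.05 % NP-40 (15 min at room temperature, then 4 °C overnight). Stained with cross-reacting anti-BrdU plus FITC secondary (45 min each), then PI/RNase A. Flow cytometry; % BrU-positive cells.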

K562 = assay: Cytotoxicity against human K562 cells assessed as inhibition of cell growth incubated for 72 hrs by MTS assay; format: functional, cell-based; conditions: K562, 72 h
Summary of the method: (§3)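 MTS assay on eight human cancer lines and two non-tumour fibroblast lines. IC50 is the concentration that inhibits cell growth by 50 %. SD typically up to 15 % of the mean.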

CCRF-CEM [5] = assay: Induction of apoptosis in human CCRF-CEM cells assessed as downregulation of BCL-XL expression at 5 times IC50 incubated for 24 hrs by Western blotting analysis; format: functional, cell-based; summary of the method: as §1
[6] = Cytotoxicity against human BJ cells assessed as inhibition of cell growth incubated for 72 hrs by MTS assay; format: toxicity, cell-based; summary of the method: as §3
CCRF-CEM [7] = assay: Induction of apoptosis in human CCRF-CEM cells assessed as necrotic cells at 1 times IC50 incubated for 24 hrs by Annexin V-FITC and PI staining based flow cytometric analysis (reference value: 0.4 %); format: functional
Summary of the method: (§4)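 Washed in Ca2+-containing binding buffer, then stained 15 min at room temperature in the dark with Annexin V-FITC and propidium iodide (PI at half the kit-recommended level). Read at once by flow cytometry with a 488 nm laser, ≥10,000 cells. Debris excluded; quadrants viable, early apoptotic, late apoptotic/necrotic, necrotic. Three independent experiments.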

CCRF-CEM [8] = assay: Induction of apoptosis in human CCRF-CEM cells assessed as early apoptotic cells at 1 times IC50 incubated for 24 hrs by Annexin V-FITC and PI staining based flow cytometric analysis (reference value: 2.1 %); format: functional; summary of the method: as §4
CCRF-CEM [9] = assay: Induction of cell cycle arrest in human CCRF-CEM cells assessed as downregulation of total STAT3 expression at 5 times IC50 incubated for 24 hrs by Western blotting analysis; format: functional, cell-based; summary of the method: as §1
CCRF-CEM [10] = assay: Induction of apoptosis in human CCRF-CEM cells assessed as necrotic cells at 5 times IC50 incubated for 24 hrs by Annexin V-FITC and PI staining based flow cytometric analysis (reference value: 0.4 %); format: functional; summary of the method: as §4
[11] = Stability in human plasma assessed as compound remaining at 2 uM incubated for 30 mins by RF-MS analysis; format: ADME, cell-free; conditions: read-out: Stability
Summary of the method: (§5)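 Human plasma stability, plasma protein binding and liver microsome stability, each run in triplicate. Error deviations below 10 %.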

CCRF-CEM [12] = assay: Induction of cell cycle arrest in human CCRF-CEM cells assessed as downregulation of AKT phosphorylation at 5 times IC50 incubated for 24 hrs by Western blotting analysis; format: functional, cell-based; summary of the method: as §1
Mitochondrial membrane [13] = assay: Induction of mitochondrial membrane potential depolarization in human CCRF-CEM cells assessed as fold increase in fluorescence intensity incubated for 24 hrs by JC-1 staining based flow cytometry; format: cell membranes
[14] = Plasma protein binding in human assessed as fraction bound at 10 uM incubated for 4 hrs by rapid equilibrium dialysis based RF-MS analysis; format: ADME, cell-free; conditions: read-out: PPB (converted); summary of the method: as §5
[15] = Stability in human plasma assessed as compound remaining at 2 uM incubated for 120 mins by RF-MS analysis; format: ADME, cell-free; conditions: read-out: Stability; summary of the method: as §5
CEM-DNR = assay: Cytotoxicity against human CEM-DNR cells assessed as inhibition of cell growth incubated for 72 hrs by MTS assay; format: functional, cell-based; summary of the method: as §3
[16] = Metabolic stability in human liver microsomes assessed as parent compound remaining at 2 uM incubated for 30 mins in presence of NADPH by RF-MS analysis; format: ADME, Microsome; conditions: read-out: Stability; summary of the method: as §5
U2OS = assay: Cytotoxicity against human U2OS cells assessed as inhibition of cell growth incubated for 72 hrs by MTS assay; format: functional, cell-based; summary of the method: as §3
CCRF-CEM [17] = assay: Inhibition of DNA synthesis in human CCRF-CEM cells at 5 times IC50 incubated for 24 hrs by BrdU incorporation based flow cytometry; format: functional
Summary of the method: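 Fixed in ice-cold 70 % ethanol, DNA denatured in 2 M HCl for 30 min, neutralised with borax. Stained with anti-BrdU plus FITC secondary, then PI/RNase A for 1 h. Flow cytometry; % BrdU-positive cells.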

CCRF-CEM [18] = assay: Induction of apoptosis in human CCRF-CEM cells assessed as upregulation of BID expression at 1 to 5 times IC50 incubated for 24 hrs by Western blotting analysis; format: functional, cell-based; summary of the method: as §1
CCRF-CEM [19] = assay: Induction of cell cycle arrest in human CCRF-CEM cells assessed as downregulation of AKT phosphorylation at 1 times IC50 incubated for 24 hrs by Western blotting analysis; format: functional, cell-based; summary of the method: as §1
CCRF-CEM [20] = assay: Induction of cell cycle arrest in human CCRF-CEM cells assessed as downregulation of total AKT expression at 5 times IC50 incubated for 24 hrs by Western blotting analysis; format: functional, cell-based; summary of the method: as §1
CCRF-CEM [21] = assay: Induction of apoptosis in human CCRF-CEM cells assessed as late apoptotic cells at 1 times IC50 incubated for 24 hrs by Annexin V-FITC and PI staining based flow cytometric analysis (reference value: 0.4 %); format: functional; summary of the method: as §4
HCT-116 = assay: Cytotoxicity against human HCT-116 cells assessed as inhibition of cell growth incubated for 72 hrs by MTS assay; format: functional, cell-based; conditions: HCT-116, 72 h; summary of the method: as §3
[22] = Metabolic stability in human liver microsomes assessed as parent compound remaining at 2 uM incubated for 60 mins in presence of NADPH by RF-MS analysis; format: ADME, Microsome; conditions: read-out: Stability; summary of the method: as §5
HCT 116 TP53(-/-) = assay: Cytotoxicity against human HCT116-p53-null cells assessed as inhibition of cell growth incubated for 72 hrs by MTS assay; format: functional, cell-based; summary of the method: as §3
CCRF-CEM [23] = assay: Induction of apoptosis in human CCRF-CEM cells assessed as downregulation of caspase-3 expression at 5 times IC50 incubated for 24 hrs by Western blotting analysis; format: functional, cell-based; summary of the method: as §1
CCRF-CEM [24] = assay: Induction of apoptosis in human CCRF-CEM cells assessed as late apoptotic cells at 5 times IC50 incubated for 24 hrs by Annexin V-FITC and PI staining based flow cytometric analysis (reference value: 0.4 %); format: functional; summary of the method: as §4
CCRF-CEM [25] = assay: Inhibition of RNA synthesis in human CCRF-CEM cells at 1 times IC50 incubated for 24 hrs by BrU incorporation based flow cytometry; format: functional; summary of the method: as §2
[26] = Cytotoxicity against human MRC5 cells assessed as inhibition of cell growth incubated for 72 hrs by MTS assay; format: toxicity, cell-based; summary of the method: as §3

CC(=O)O[C@H]1CC[C@]2(C)[C@H]3CC[C@@H]4[C@H]5[C@H](c6cc7c(c(-c8ccccc8)c6)C(=O)N(c6cc[nH]n6)C7=O)CC[C@]5(C(=O)O)CC[C@@]4(C)[C@]3(C)CC[C@H]2C1(C)C
fold change (FC) (Mitochondrial membrane [1]): > 20 | Activity (CCRF-CEM [2]): Active | Activity (CCRF-CEM [3]): Active | inhibition (INH) (CCRF-CEM [4]): 47.4% | IC50 (K562): 14.5 µM | Activity (CCRF-CEM [5]): Active | IC50 at 72 h [6]: 31.8 µM | Activity (CCRF-CEM [7]): 0% | Activity (CCRF-CEM [8]): 4.8% | Activity (CCRF-CEM [9]): Active | Activity (CCRF-CEM [10]): 0.1% | remaining at 0.5 h, 2 µM [11]: 91% | Activity (CCRF-CEM [12]): Active | Activity (Mitochondrial membrane [13]): Dose-dependent-effect | fraction unbound at 4 h, 10 µM [14]: 0.121 | remaining at 2 h, 2 µM [15]: 86% | IC50 (CEM-DNR): 11.5 µM | remaining at 0.5 h, 2 µM [16]: 99% | IC50 (U2OS): 13.8 µM | inhibition (INH) (CCRF-CEM [17]): 9.9% | Activity (CCRF-CEM [18]): Active | Activity (CCRF-CEM [19]): Active | Activity (CCRF-CEM [20]): Active; Slight Activity Observed | Activity (CCRF-CEM [21]): 2.4% | IC50 (HCT-116): 9.54 µM | remaining at 1 h, 2 µM [22]: 81% | IC50 (HCT 116 TP53(-/-)): 13.7 µM | Activity (CCRF-CEM [23]): Active | Activity (CCRF-CEM [24]): 5.5% | inhibition (INH) (CCRF-CEM [25]): 23.8% | IC50 at 72 h [26]: 22.6 µM
